Results reported in ChEMBL document CHEMBL1268891, “Novel synthetic 2-amino-10-(3,5-dimethoxy)benzyl-9(10H)-acridinone derivatives as potent DNA-binding antiproliferative agents” (Bioorg Med Chem, 2010).
Activity calls are given as the source filed them. The rule behind the calls is not given here.

Experiments:
[1] = molecular target: T1, DNA topoisomerase 1 (Homo sapiens) (UniProt P11387); assay: Inhibition of human recombinant DNA topoisomerase 1-mediated DNA cleavage assessed as relaxation of supercoiled pBR322 plasmid DNA at 250 uM […] by ethidium bromide staining
T1 sequence (whole entry): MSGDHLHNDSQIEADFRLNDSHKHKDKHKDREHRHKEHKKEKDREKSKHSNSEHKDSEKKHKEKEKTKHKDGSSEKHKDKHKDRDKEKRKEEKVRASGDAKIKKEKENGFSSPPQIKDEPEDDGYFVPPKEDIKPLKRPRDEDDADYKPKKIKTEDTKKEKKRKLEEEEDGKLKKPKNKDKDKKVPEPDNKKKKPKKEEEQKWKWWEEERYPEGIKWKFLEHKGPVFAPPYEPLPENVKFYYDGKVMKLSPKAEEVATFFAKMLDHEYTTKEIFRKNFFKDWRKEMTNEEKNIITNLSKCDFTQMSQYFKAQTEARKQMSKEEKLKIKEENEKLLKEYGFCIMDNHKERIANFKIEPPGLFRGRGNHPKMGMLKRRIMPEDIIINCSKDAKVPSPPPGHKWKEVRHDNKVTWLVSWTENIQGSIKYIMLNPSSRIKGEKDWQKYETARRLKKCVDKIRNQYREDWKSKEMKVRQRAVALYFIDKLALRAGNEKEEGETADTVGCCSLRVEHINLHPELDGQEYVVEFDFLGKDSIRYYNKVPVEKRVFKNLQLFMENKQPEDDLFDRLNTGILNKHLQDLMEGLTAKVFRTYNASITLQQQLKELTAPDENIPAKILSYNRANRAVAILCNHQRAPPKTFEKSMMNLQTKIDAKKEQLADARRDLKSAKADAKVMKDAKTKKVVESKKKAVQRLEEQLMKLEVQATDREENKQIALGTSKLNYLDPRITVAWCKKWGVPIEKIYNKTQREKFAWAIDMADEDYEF
Outline: (§1)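 pBR322 (100 ng) incubated with 1.0 unit recombinant human topoisomerase I, with or without compound (10–50 or 250 μM), for 30 min at 37 °C. DMSO control included. Products run on 1% agarose in TAE at 100 V for 25 min and stained with ethidium bromide.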

CCRF-CEM = assay: Cytotoxicity against human CCRF-CEM cells after 48 hrs by MTT assay; type: functional, cell-based
Outline: (§2)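 CCRF-CEM cells grown in RPMI 1640 with 10% FBS and penicillin/streptomycin at 37 °C, 5% CO₂. Seeded at 2×10^5 cells/mL and exposed to graded doses from DMSO stock, in quintuplicate, for 48 h. MTT (5 mg/mL) added for 4 h, formazan dissolved in DMSO and read at 490 nm. IC50 is the concentration giving 50% growth inhibition.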

[2] = molecular target: T1, DNA topoisomerase 1 (Homo sapiens); assay: Inhibition of human recombinant DNA topoisomerase 1-mediated DNA cleavage assessed as relaxation of supercoiled pBR322 plasmid DNA at 50 uM […] by ethidium bromide staining; outline: as §1
Calf thymus DNA [3] = assay: Binding affinity to calf thymus DNA assessed as intercalation at 20 uM by fluorescence emission spectral analysis; type: nucleic-acid assay; details: Bos taurus
Outline: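 Compound at about 20 μM final (from 5 mM DMSO stock) in 10 mM Tris-HCl, 50 mM NaCl, pH 7.2, with or without ct DNA at 20 or 40 μM final. Emission recorded after equilibrium on excitation at 380 nm. DNA concentration set by A260 (6600 M⁻¹ cm⁻¹ per phosphate; A260:A280 1.87).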

Calf thymus DNA [4] = assay: Binding affinity to calf thymus DNA assessed as intercalation by UV-vis spectral analysis; type: nucleic-acid assay; details: Bos taurus
Outline: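 Compound at 40 μM titrated with ct DNA at 0–80 μM in 10 mM Tris-HCl, 50 mM NaCl, pH 7.2. Incubated 5 min, then spectra read in a 1.0 cm quartz cell. Kb obtained from a plot of [DNA]/(εa−εf) against [DNA], with DNA concentration in base pairs.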

HepG2 = assay: Cytotoxicity against human HepG2 cells after 48 hrs by MTT assay; type: functional, cell-based; details: HepG2, 48 h
Outline: as §2, with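 “A549, HepG2 and MCF7” for “CCRF-CEM”, “DMEM” for “RPMI 1640”, “treated with” for “exposed to”, “MTT” for “MTT (5 mg/mL)”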

MCF7 = assay: Cytotoxicity against human MCF7 cells after 48 hrs by MTT assay; type: functional, cell-based; details: MCF7, 48 h
Outline: as §2, with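 “A549, HepG2 and MCF7” for “CCRF-CEM”, “DMEM” for “RPMI 1640”, “treated with” for “exposed to”, “MTT” for “MTT (5 mg/mL)”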

A549 = assay: Cytotoxicity against human A549 cells after 48 hrs by MTT assay; type: functional, cell-based; details: A549, 48 h
Outline: as §2, with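 “A549, HepG2 and MCF7” for “CCRF-CEM”, “DMEM” for “RPMI 1640”, “treated with” for “exposed to”, “MTT” for “MTT (5 mg/mL)”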

COc1cc(Cn2c3ccccc3c(=O)c3cc(NC(=O)C(N)C(C)C)ccc32)cc(OC)c1 (stereo unspecified)
Activity [1]: Active
IC50 (CCRF-CEM): 810 nM
Activity [2]: inactive

COc1cc(Cn2c3ccccc3c(=O)c3cc(NC(=O)C(C)N)ccc32)cc(OC)c1 (stereo unspecified)
Activity [1]: Active
IC50 (CCRF-CEM): 610 nM
Activity [2]: inactive

COc1cc(Cn2c3ccccc3c(=O)c3cc(NC(=O)CCN4CCC(O)CC4)ccc32)cc(OC)c1
Activity [1]: Active
IC50 (CCRF-CEM): 640 nM
Activity [2]: inactive

COc1cc(Cn2c3ccccc3c(=O)c3cc(NC(=O)CN)ccc32)cc(OC)c1
Activity (Calf thymus DNA [3]): Active
IC50 (CCRF-CEM): 390 nM
Kb (Calf thymus DNA [4]): 1.5 ×10⁵ /M
IC50 (HepG2): 6500 nM
Activity [2]: Active
IC50 (MCF7): 11700 nM
IC50 (A549): 3400 nM

COc1cc(Cn2c3ccccc3c(=O)c3cc(NC(=O)CCN(C)C)ccc32)cc(OC)c1
Activity [1]: Active
IC50 (CCRF-CEM): 910 nM
Activity [2]: inactive

COc1cc(Cn2c3ccccc3c(=O)c3ccccc32)cc(OC)c1
Activity [1]: Active
Activity [2]: inactive

COc1cc(Cn2c3ccccc3c(=O)c3cc(NC(=O)CCN)ccc32)cc(OC)c1
Activity [1]: Active
IC50 (CCRF-CEM): 2550 nM
Activity [2]: inactive

COc1cc(Cn2c3ccccc3c(=O)c3cc(NC(=O)CCCN)ccc32)cc(OC)c1
Activity [1]: Active
IC50 (CCRF-CEM): 670 nM
Activity [2]: inactive

COc1cc(Cn2c3ccccc3c(=O)c3cc(NC(=O)CCCCN)ccc32)cc(OC)c1
Activity [1]: Active
IC50 (CCRF-CEM): 1190 nM
Activity [2]: inactive

COc1cc(Cn2c3ccccc3c(=O)c3cc(NC(=O)CCCCCN)ccc32)cc(OC)c1
Activity [1]: Active
IC50 (CCRF-CEM): 750 nM
Activity [2]: inactive

COc1cc(Cn2c3ccccc3c(=O)c3cc(NC(=O)CCN4CCCCC4)ccc32)cc(OC)c1
Activity [1]: Active
IC50 (CCRF-CEM): 600 nM
Activity [2]: inactive

COc1cc(Cn2c3ccccc3c(=O)c3cc(NC(=O)C(N)CCCCN)ccc32)cc(OC)c1 (stereo unspecified)
Activity [1]: Active
IC50 (CCRF-CEM): 750 nM
Activity [2]: inactive

COc1cc(Cn2c3ccccc3c(=O)c3cc(NC(=O)CCN(CCO)CCO)ccc32)cc(OC)c1
Activity [1]: Active
IC50 (CCRF-CEM): 950 nM
Activity [2]: inactive

COc1cc(Cn2c3ccccc3c(=O)c3cc(NC(=O)CCN4CCOCC4)ccc32)cc(OC)c1
Activity [1]: Active
IC50 (CCRF-CEM): 3010 nM
Activity [2]: inactive

CCN(CC)CCC(=O)Nc1ccc2c(c1)c(=O)c1ccccc1n2Cc1cc(OC)cc(OC)c1
Activity [1]: Active
IC50 (CCRF-CEM): 720 nM
Activity [2]: inactive

COc1cc(Cn2c3ccccc3c(=O)c3cc(NC(=O)CCN4CCCC4)ccc32)cc(OC)c1
Activity [1]: Active
Activity (Calf thymus DNA [3]): Active
IC50 (CCRF-CEM): 280 nM
Kb (Calf thymus DNA [4]): 5 ×10⁴ /M
IC50 (HepG2): 4000 nM
Activity [2]: inactive
IC50 (MCF7): 5700 nM
IC50 (A549): 25900 nM
